Measured values as given in ChEMBL document CHEMBL3352704, “Microwave-assisted synthesis of 3,5-disubstituted isoxazoles and evaluation of their anti-ageing activity” (2014).
Calls of active or inactive are those of the source. The rule behind the calls is not given here.

Key:
Caenorhabditis elegans [1] = experiment: Antiaging activity in Caenorhabditis elegans Bristol isolate N2 assessed as increase in lifespan at 1 uM (reference value: 15 +/- 0.85%); type: functional
HLF1 [2] = experiment: Inhibition of H2O2-induced oxidative stress in human HLF1 cells assessed as increase in cell viability at 2 to 5 uM pretreated for 24 hrs followed by addition of 300 uM H2O2 for 2.5 hrs; type: functional, cell-based
Caenorhabditis elegans [3] = experiment: Antiaging activity in Caenorhabditis elegans Bristol isolate N2 assessed as increase in lifespan at 10 uM (reference value: 15 +/- 0.85%); type: functional
Caenorhabditis elegans [4] = experiment: Antiaging activity in Caenorhabditis elegans Bristol isolate N2 assessed as increase in lifespan at 20 uM (reference value: 15 +/- 0.85%); type: functional
Caenorhabditis elegans [5] = experiment: Antiaging activity in Caenorhabditis elegans Bristol isolate N2 assessed as lifespan; type: functional, organism-based
Outline: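 C. elegans N2 hermaphrodites, egg-lay synchronized, moved at L4 (80-120 per condition) onto UV-killed OP50/NGM plates carrying compound in DMSO diluted in M9, or DMSO alone; 20 °C, new plates every 2 days, exposure lifelong. Day 1 adult = t0. Scored daily for touch-provoked movement and pharyngeal pumping until death. Kaplan–Meier curves, log-rank test; repeated at least twice.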

HLF1 [6] = experiment: Inhibition of H2O2-induced oxidative stress in human HLF1 cells assessed as cell viability at 5 uM pretreated for 24 hrs followed by addition of 300 uM H2O2 for 2.5 hrs; type: functional, cell-based
Outline: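 HFL-1 embryonic lung fibroblasts in DMEM/10% FBS, fed about 16 h before assay; 10⁴ cells seeded, 24 h later given compound in DMSO or DMSO alone for 24 h. Then 300 μM H2O2 for 2.5 h with compound still present, PBS wash, 5-day recovery in complete medium. Cells counted in triplicate with a Coulter counter; at least two experiments.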

Caenorhabditis elegans [7] = experiment: Antiaging activity in Caenorhabditis elegans Bristol isolate N2 assessed as lifespan at 10 uM; type: functional, organism-based

Row | Compound | Activity (Caenorhabditis elegans [5]) | inhibition (HLF1 [6]) | also measured
1 | Cc1c(C)c2c(c(C)c1O)C=CC(C)(COCc1cc(-c3ccc(O)cc3)no1)O2 (stereo unspecified) | – | – | ILS at 1 µM (Caenorhabditis elegans [1]): 18%; Activity (HLF1 [2]): Active; ILS at 10 µM (Caenorhabditis elegans [3]): 18%; ILS at 20 µM (Caenorhabditis elegans [4]): 20%
2 | COc1c(C)c(C)c2c(c1C)CCC(C)(COCc1cc(-c3ccc(O)cc3)no1)O2 (stereo unspecified) | inactive | inactive | –
3 | O=c1c(O)c(-c2ccc(O)c(O)c2)oc2cc(O)cc(O)c12 | – | – | Activity (Caenorhabditis elegans [7]): inactive; Activity (HLF1 [2]): Active
4 | OCc1cc(-c2ccc(O)cc2)no1 | inactive | inactive | –
5 | Cc1c(C)c2c(c(C)c1O)C=CC(C)(COCc1cc(-c3ccc(F)cc3)no1)O2 (stereo unspecified) | inactive | inactive | –
6 | CCCc1cc(-c2ccc(O)cc2)no1 | inactive | inactive | –
7 | Oc1ccc(-c2cc(-c3ccccc3)on2)cc1 | inactive | inactive | –
